According to ChEMBL document CHEMBL3352265, “Potentially bioactive organotin(IV) compounds: synthesis, characterization, in vitro bioactivities and interaction with SS-DNA” (Eur J Med Chem, 2014):
≈ marks a conversion by molar mass, not a printed value. Calls of active or inactive are those of the source. No cut-off for these calls is given here.

What was measured:
Staphylococcus aureus [1] = assay: Antibacterial activity against Staphylococcus aureus ATCC 6538 at 40 mg/mL after 24 hrs by disc diffusion method; format: functional
Method in brief: (§1)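 Disc diffusion. Strains grown in nutrient broth at 37 °C for 24 h. 1% culture (about 10^6 CFU/mL) mixed into nutrient agar at 45 °C and poured. 4 mm paper discs received compound at 40 mg/mL stock in DMSO; final concentrations tested were […]. DMSO served as negative control, roxithromycin and cefixime as positive controls. Triplicate plates incubated at 37 °C for 24 h. Complete-inhibition zone diameter (mm) recorded as the mean of 3.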

Salmonella typhimurium [2] = assay: Antibacterial activity against Salmonella typhimurium ATCC 14028 at 40 mg/mL after 24 hrs by disc diffusion method; format: functional; method in brief: as §1
Escherichia coli [3] = assay: Induction of Escherichia coli pBR322 DNA damage assessed as open circular form at 1 ug/ml after 60 mins by gel electrophoresis
Escherichia coli [4] = assay: Antibacterial activity against Escherichia coli ATCC 15224 at 40 mg/mL after 24 hrs by disc diffusion method; format: functional; method in brief: as §1
Salmonella typhimurium [5] = assay: Antibacterial activity against Salmonella typhimurium ATCC 14028 after 18 hrs by microdilution method; format: functional
Method in brief: (§2)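 Broth microdilution. Twofold dilutions in culture broth at […]. Each well inoculated with bacterial suspension (10^8 CFU/mL, about 10^5 CFU/well). Sterility control and growth control (broth plus DMSO) included. Incubated at 36 °C for 18 h, in triplicate. MIC taken as the lowest concentration inhibiting growth, given in micrograms per mL.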

[6] = test system: Agrobacterium tumefaciens; assay: Antitumor activity against Agrobacterium tumefaciens -induced tumor at 1000 ug/ml after 21 days by potato disc bioassay technique; format: functional
Method in brief: (§3)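 Potato disc assay with 48 h culture of A. tumefaciens At-10. Inoculum contained compound at […]. Red-skinned potatoes sterilized in 0.1% HgCl2; 8 mm × 4 mm discs placed ten per 1.5% agar plate, […] each. Incubated at 28 °C in the dark for 21 days, in triplicate. Discs stained with Lugol's and tumors counted. Percent inhibition calculated against the negative control.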

Escherichia coli [7] = assay: Induction of Escherichia coli pBR322 DNA damage assessed as open circular form at 1000 ug/ml after 60 mins by gel electrophoresis
Mucor [8] = assay: Antifungal activity against Mucor FCBP 0400 at 40 mg/mL after 7 days by disc diffusion method; format: functional
Method in brief: (§4)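 Disc diffusion on SDA. Fungi cultured at 28 °C for 24 h. 4 mm discs received compound at 40 mg/mL stock in DMSO. DMSO served as negative control, terbinafine as positive control. Plates incubated at 28 °C for 7 days. Growth diameter (mm) measured and inhibition calculated against the negative control. MIC taken as the lowest concentration with no growth.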

Aspergillus flavus [9] = assay: Antifungal activity against Aspergillus flavus FCBP 0064 at 40 mg/mL after 7 days by disc diffusion method; format: functional; method in brief: as §4
Escherichia coli [10] = assay: Induction of Escherichia coli pBR322 DNA damage assessed as open circular form at 10 ug/ml after 60 mins by gel electrophoresis
Aspergillus flavus [11] = assay: Antifungal activity against Aspergillus flavus FCBP 0064 after 7 days by disc diffusion method; format: functional, organism-based; method in brief: as §4
[12] = test system: Agrobacterium tumefaciens; assay: Antitumor activity against Agrobacterium tumefaciens -induced tumor at 100 ug/ml after 21 days by potato disc bioassay technique; format: functional; method in brief: as §3
Aspergillus fumigatus [13] = assay: Antifungal activity against Aspergillus fumigatus FCBP 66 at 40 mg/mL after 7 days by disc diffusion method; format: functional; method in brief: as §4
Escherichia coli [14] = assay: Antibacterial activity against Escherichia coli ATCC 15224 after 18 hrs by microdilution method; format: functional; method in brief: as §2
[15] = test system: Bordetella bronchiseptica; assay: Antibacterial activity against Bordetella bronchiseptica ATCC 4617 after 18 hrs by microdilution method; format: functional; method in brief: as §2
Artemia salina = assay: Cytotoxicity in brine shrimp assessed as mortality after 24 hrs; format: functional
Aspergillus niger [16] = assay: Antifungal activity against Aspergillus niger FCBP 0198 after 7 days by disc diffusion method; format: functional, organism-based; method in brief: as §4
Klebsiella aerogenes [17] = assay: Antibacterial activity against Enterobacter aerogenes ATCC 13048 after 18 hrs by microdilution method; format: functional, organism-based; method in brief: as §2
[18] = test system: Bordetella bronchiseptica; assay: Antibacterial activity against Bordetella bronchiseptica ATCC 4617 at 40 mg/mL after 24 hrs by disc diffusion method; format: functional; method in brief: as §1
Aspergillus fumigatus [19] = assay: Antifungal activity against Aspergillus fumigatus FCBP 66 after 7 days by disc diffusion method; format: functional, organism-based; method in brief: as §4
[20] = test system: Agrobacterium tumefaciens; assay: Antitumor activity against Agrobacterium tumefaciens -induced tumor at 10 ug/ml after 21 days by potato disc bioassay technique; format: functional; method in brief: as §3
Staphylococcus aureus [21] = assay: Antibacterial activity against Staphylococcus aureus ATCC 6538 after 18 hrs by microdilution method; format: functional; method in brief: as §2
Escherichia coli [22] = assay: Induction of Escherichia coli pBR322 DNA damage assessed as open circular form at 100 ug/ml after 60 mins by gel electrophoresis
Mucor [23] = assay: Antifungal activity against Mucor FCBP 0400 at 40 mg/mL by disc diffusion method; format: functional, organism-based; method in brief: as §4
Aspergillus niger [24] = assay: Antifungal activity against Aspergillus niger FCBP 0198 at 40 mg/mL after 7 days by disc diffusion method; format: functional; method in brief: as §4
Klebsiella aerogenes [25] = assay: Antibacterial activity against Enterobacter aerogenes ATCC 13048 at 40 mg/mL after 24 hrs by disc diffusion method; format: functional; method in brief: as §1
Bacillus spizizenii [26] = assay: Antibacterial activity against Bacillus subtilis ATCC 6633 after 18 hrs by microdilution method; format: functional; method in brief: as §2
Bacillus spizizenii [27] = assay: Antibacterial activity against Bacillus subtilis ATCC 6633 at 40 mg/mL after 24 hrs by disc diffusion method; format: functional; method in brief: as §1
Leishmania major = assay: Antileishmanial activity against Leishmania major kwh 23 after 72 hrs using neobar counting by microscopy; format: functional, organism-based; conditions: kwh 23, 72 h
Method in brief: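 Leishmania major promastigotes grown 7 days at 24 °C in medium 199 with 10% FBS. Samples as 10,000 ppm DMSO stocks, added to reach 200 ppm in the first row and serially diluted in 96-well plates, DMSO kept <5%. DMSO negative and amphotericin B positive controls. Incubated 72 h at 24 °C. Mortality counted in a counting chamber by light microscopy. Run 3 times. IC50 is the concentration giving 50% parasite reduction.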

[28] = test system: Agrobacterium tumefaciens; assay: Antitumor activity against Agrobacterium tumefaciens -induced tumor after 21 days by potato disc bioassay technique; format: functional, organism-based; conditions: 504 h; method in brief: as §3
[29] = Salmonella enterica subsp. enterica serovar Typhimurium

In the case of “N-[(2-methoxyphenyl)]-4-oxo-4-[(trimethylstannyl)oxy]butanamide”, the inhibition zone (IZ) (Staphylococcus aureus [1]) is reported as 25 mm, the inhibition zone (IZ) (Salmonella typhimurium [2]; [29]) is reported as 23 mm and the Activity (Escherichia coli [3]) is reported as “Active”. For the same compound, the inhibition zone (IZ) (Escherichia coli [4]) was 26 mm, the MIC (Salmonella typhimurium [5]; [29]) was 25 µg/mL and the Activity [6] was 69.9%. The Activity (Escherichia coli [7]) was “Active”, the inhibition zone (IZ) (Mucor [8]) was 24 mm and the inhibition zone (IZ) (Aspergillus flavus [9]) was 28 mm. For the same compound, the Activity (Escherichia coli [10]) was “Active”, the MIC (Aspergillus flavus [11]) was 50 µg/mL and the Activity [12] was 54.8%. The inhibition zone (IZ) (Aspergillus fumigatus [13]) was 22 mm, the MIC (Escherichia coli [14]) was 25 µg/mL and the MIC [15] was 12.5 µg/mL. For the same compound, the LD50 (Artemia salina) was 1.09 µg/mL, the MIC (Aspergillus niger [16]) was 12.5 µg/mL and the MIC (Klebsiella aerogenes [17]) was 50 µg/mL. The inhibition zone (IZ) [18] was 26 mm, the MIC (Aspergillus fumigatus [19]) was 50 µg/mL and the Activity [20] was 30.2%. For the same compound, the MIC (Staphylococcus aureus [21]) was 50 µg/mL, the Activity (Escherichia coli [22]) was “Active” and the MIC (Mucor [23]) was 50 µg/mL. For the same compound, the inhibition zone (IZ) (Aspergillus niger [24]) was 28 mm, the inhibition zone (IZ) (Klebsiella aerogenes [25]) was 20 mm and the MIC (Bacillus spizizenii [26]) was 25 µg/mL. The inhibition zone (IZ) (Bacillus spizizenii [27]) was 27 mm.
C[C@@H]1[C@H](O)[C@@H](C)/C=C/C=C/C=C/C=C/C=C/C=C/C=C/[C@H](O[C@@H]2O[C@H](C)[C@@H](O)[C@H](N)[C@@H]2O)C[C@@H]2O[C@](O)(C[C@@H](O)C[C@@H](O)[C@H](O)CC[C@@H](O)C[C@@H](O)CC(=O)O[C@H]1C)C[C@H](O)[C@H]2C(=O)O [AMPHOTERICIN B] gave an IC50 (Leishmania major) of 0.56 µg/mL (≈ 0.606 µM).
COc1ccccc1NC(=O)CCC(=O)O was tested, and the zone of inhibition at 40000 µg/mL (Staphylococcus aureus [1]; ATCC 6538, 24 h, read-out: DIZ) was 11 mm, the zone of inhibition at 40000 µg/mL (Salmonella typhimurium [2]; Salmonella enterica, ATCC 14028, 24 h, read-out: DIZ) was 8 mm and the Activity (Escherichia coli [3]) was “inactive”. For the same compound, the zone of inhibition at 40000 µg/mL (Escherichia coli [4]; ATCC 15224, 24 h, read-out: DIZ) was 16 mm, the MIC (Salmonella typhimurium [5]; Salmonella enterica, ATCC 14028, 18 h) was 200 µg/mL (≈ 896 µM) and the Activity [6] was 62.64%. The Activity (Escherichia coli [7]) was “inactive”, the zone of inhibition at 40000 µg/mL (Mucor [8]; FCBP 0400, 168 h, read-out: DIZ) was 0 mm and the zone of inhibition at 40000 µg/mL (Aspergillus flavus [9]; FCBP 0064, 168 h, read-out: DIZ) was 0 mm. For the same compound, the Activity (Escherichia coli [10]) was “inactive”, the Activity [12] was 31.14% and the zone of inhibition at 40000 µg/mL (Aspergillus fumigatus [13]; FCBP 66, 168 h, read-out: DIZ) was 0 mm. For the same compound, the IC50 [28] was 410 µg/mL (≈ 1840 µM), the MIC (Escherichia coli [14]; ATCC 15224, 18 h) was 100 µg/mL (≈ 448 µM) and the MIC ([15]; ATCC 4617, 18 h) was 200 µg/mL (≈ 896 µM). The LC50 (Artemia salina; read-out: LD50 (the source's name)) was 192 µg/mL (≈ 861 µM), the zone of inhibition at 40000 µg/mL ([18]; ATCC 4617, 24 h, read-out: DIZ) was 9 mm and the Activity [20] was 5.63%. The MIC (Staphylococcus aureus [21]; ATCC 6538, 18 h) was 100 µg/mL (≈ 448 µM), the Activity (Escherichia coli [22]) was “inactive” and the zone of inhibition at 40000 µg/mL (Aspergillus niger [24]; FCBP 0198, 168 h, read-out: DIZ) was 0 mm. The zone of inhibition at 40000 µg/mL (Klebsiella aerogenes [25]; ATCC 13048, 24 h, read-out: DIZ) was 0 mm, the MIC (Bacillus spizizenii [26]; ATCC 6633, 18 h) was 200 µg/mL (≈ 896 µM) and the IC50 (Leishmania major) was 0.00342 µg/mL (≈ 0.0153 µM). For the same compound, the zone of inhibition at 40000 µg/mL (Bacillus spizizenii [27]; ATCC 6633, 24 h, read-out: DIZ) was 10 mm.
